Data reported in ChEMBL document CHEMBL5113456, “2-Aminopyridines with a shortened amino sidechain as potent, selective, and highly permeable human neuronal nitric oxide synthase inhibitors” (Bioorg Med Chem, 2022).

Assays:
Nitric oxide synthase 3 = target: T1, Nitric oxide synthase 3 (Homo sapiens, UniProt P29474); assay: Inhibition of human eNOS using L-arginine as substrate assessed as reduction in NO production in the presence of NADPH by NO-hemoglobin capture assay
T1 sequence (P29474 whole entry): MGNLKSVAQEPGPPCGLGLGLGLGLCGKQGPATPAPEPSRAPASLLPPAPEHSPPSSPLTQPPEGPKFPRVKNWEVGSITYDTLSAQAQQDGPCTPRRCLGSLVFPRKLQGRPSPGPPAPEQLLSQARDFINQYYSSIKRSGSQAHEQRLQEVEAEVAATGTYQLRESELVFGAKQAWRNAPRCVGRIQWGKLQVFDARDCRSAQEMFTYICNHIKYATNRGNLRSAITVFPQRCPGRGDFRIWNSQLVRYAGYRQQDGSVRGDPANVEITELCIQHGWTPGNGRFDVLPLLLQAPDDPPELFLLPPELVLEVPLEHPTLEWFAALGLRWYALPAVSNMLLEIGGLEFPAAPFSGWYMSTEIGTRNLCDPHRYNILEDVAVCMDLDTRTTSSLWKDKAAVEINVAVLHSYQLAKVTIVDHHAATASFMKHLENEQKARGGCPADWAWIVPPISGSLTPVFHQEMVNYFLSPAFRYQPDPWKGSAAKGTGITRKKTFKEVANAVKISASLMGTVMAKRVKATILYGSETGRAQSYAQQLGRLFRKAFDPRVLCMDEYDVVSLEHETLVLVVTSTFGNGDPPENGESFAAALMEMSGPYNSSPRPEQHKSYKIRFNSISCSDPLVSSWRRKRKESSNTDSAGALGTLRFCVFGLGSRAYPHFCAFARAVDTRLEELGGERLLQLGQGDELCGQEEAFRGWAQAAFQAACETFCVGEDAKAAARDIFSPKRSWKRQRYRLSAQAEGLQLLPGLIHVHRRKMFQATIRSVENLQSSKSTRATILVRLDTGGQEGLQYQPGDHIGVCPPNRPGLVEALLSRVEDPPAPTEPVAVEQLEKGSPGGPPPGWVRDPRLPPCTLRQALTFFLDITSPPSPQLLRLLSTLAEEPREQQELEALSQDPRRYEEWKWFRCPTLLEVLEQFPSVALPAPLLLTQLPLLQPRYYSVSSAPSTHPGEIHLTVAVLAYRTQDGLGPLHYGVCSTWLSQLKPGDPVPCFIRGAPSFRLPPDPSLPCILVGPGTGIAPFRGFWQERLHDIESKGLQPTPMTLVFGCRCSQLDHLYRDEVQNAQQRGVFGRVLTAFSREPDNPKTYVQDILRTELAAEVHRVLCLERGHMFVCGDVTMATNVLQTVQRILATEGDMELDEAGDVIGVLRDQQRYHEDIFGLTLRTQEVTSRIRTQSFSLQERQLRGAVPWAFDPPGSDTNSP
Outline: (§1)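 Ki was obtained from IC50 by the Cheng–Prusoff equation. […] Enzyme was purified human NOS isoform. Assay buffer was 100 mM HEPES, 10% glycerol, pH 7.4–7.5, and stock buffer was 100 mM HEPES, pH 7.4–7.5. Plate reader syringe lines were equilibrated with assay buffer before the run.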

[1] = Effective permeability of compound in PBS buffer at pH 7.4 at 200 uM incubated for 17 hrs by PAMPA-BBB assay; type: ADME; settings: read-out: Peff
[2] = target: Nitric oxide synthase, inducible (Homo sapiens, UniProt P35228); assay: Inhibition of human iNOS using L-arginine as substrate assessed as reduction in NO production in the presence of NADPH by NO-hemoglobin capture assay; outline: as §1
Sequence of Nitric oxide synthase, inducible (P35228 whole entry): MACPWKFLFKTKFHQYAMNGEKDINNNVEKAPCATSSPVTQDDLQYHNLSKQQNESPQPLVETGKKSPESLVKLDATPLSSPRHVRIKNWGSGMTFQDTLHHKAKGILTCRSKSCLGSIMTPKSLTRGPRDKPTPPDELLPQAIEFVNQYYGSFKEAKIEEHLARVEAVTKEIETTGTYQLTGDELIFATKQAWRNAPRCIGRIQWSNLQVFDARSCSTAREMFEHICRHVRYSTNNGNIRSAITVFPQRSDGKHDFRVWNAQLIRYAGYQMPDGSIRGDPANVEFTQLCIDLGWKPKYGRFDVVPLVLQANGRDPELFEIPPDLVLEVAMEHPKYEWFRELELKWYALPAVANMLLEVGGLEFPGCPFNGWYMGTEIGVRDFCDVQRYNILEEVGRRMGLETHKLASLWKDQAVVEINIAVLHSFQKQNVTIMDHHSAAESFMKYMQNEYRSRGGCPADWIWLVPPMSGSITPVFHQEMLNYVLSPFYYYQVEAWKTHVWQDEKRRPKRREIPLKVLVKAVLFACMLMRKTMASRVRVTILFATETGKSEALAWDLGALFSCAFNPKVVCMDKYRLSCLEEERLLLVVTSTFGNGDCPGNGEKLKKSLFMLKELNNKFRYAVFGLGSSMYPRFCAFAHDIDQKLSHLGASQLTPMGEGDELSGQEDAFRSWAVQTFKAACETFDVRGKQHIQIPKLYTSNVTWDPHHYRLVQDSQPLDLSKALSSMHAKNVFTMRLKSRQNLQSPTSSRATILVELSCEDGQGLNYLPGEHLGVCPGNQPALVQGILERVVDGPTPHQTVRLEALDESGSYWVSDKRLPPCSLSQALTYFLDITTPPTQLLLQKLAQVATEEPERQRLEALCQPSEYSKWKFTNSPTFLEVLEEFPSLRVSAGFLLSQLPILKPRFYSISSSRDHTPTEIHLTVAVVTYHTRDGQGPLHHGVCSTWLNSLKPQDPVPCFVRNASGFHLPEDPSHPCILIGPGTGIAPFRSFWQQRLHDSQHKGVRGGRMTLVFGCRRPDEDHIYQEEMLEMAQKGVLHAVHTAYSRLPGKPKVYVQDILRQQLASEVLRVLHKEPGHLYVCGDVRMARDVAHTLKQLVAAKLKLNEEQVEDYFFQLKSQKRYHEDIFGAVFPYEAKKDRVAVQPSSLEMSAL

Nitric oxide synthase 1 [3] = target: Nitric oxide synthase 1 (Rattus norvegicus, UniProt P29476)
Sequence of Nitric oxide synthase 1 (Rattus norvegicus, UniProt P29476) (P29476 whole entry): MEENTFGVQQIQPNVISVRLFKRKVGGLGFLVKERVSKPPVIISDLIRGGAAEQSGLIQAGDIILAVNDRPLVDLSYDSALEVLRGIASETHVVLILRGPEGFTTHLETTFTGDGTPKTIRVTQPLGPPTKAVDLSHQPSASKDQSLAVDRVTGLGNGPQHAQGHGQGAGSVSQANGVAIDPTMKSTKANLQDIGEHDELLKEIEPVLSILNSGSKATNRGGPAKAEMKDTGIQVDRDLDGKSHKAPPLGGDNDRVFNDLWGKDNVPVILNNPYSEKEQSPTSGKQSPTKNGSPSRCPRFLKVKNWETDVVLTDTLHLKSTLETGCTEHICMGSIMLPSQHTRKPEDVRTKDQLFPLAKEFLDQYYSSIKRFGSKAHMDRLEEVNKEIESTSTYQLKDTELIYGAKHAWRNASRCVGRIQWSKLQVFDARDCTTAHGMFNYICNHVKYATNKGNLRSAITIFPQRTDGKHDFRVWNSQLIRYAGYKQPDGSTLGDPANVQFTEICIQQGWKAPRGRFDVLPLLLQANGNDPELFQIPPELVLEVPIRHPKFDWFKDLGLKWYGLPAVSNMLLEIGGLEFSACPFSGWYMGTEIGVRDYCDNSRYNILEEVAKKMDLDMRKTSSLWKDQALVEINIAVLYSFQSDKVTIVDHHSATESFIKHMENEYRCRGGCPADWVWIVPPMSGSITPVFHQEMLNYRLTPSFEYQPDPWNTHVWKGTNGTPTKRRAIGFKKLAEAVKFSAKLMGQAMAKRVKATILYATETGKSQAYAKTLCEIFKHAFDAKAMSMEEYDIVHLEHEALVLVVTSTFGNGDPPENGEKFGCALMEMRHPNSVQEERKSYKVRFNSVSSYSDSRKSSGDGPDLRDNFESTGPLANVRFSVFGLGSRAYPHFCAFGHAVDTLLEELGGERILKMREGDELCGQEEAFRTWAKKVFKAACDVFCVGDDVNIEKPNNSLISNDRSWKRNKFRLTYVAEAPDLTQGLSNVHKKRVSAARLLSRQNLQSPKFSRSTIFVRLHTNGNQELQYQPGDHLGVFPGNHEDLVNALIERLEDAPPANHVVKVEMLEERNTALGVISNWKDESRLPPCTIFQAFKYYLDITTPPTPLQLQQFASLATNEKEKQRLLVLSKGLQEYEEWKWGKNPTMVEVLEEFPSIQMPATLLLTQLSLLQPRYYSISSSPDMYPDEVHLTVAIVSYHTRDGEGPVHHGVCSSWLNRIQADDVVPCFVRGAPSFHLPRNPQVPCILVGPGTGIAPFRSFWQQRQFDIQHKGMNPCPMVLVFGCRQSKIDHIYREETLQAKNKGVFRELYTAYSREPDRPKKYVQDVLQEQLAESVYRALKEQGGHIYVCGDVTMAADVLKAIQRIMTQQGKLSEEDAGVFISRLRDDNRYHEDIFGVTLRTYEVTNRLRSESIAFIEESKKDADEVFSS

Nitric oxide synthase 1 [4] = target: Nitric oxide synthase 1 (Homo sapiens, UniProt P29475)
Sequence of Nitric oxide synthase 1 (Homo sapiens, UniProt P29475) (P29475 whole entry): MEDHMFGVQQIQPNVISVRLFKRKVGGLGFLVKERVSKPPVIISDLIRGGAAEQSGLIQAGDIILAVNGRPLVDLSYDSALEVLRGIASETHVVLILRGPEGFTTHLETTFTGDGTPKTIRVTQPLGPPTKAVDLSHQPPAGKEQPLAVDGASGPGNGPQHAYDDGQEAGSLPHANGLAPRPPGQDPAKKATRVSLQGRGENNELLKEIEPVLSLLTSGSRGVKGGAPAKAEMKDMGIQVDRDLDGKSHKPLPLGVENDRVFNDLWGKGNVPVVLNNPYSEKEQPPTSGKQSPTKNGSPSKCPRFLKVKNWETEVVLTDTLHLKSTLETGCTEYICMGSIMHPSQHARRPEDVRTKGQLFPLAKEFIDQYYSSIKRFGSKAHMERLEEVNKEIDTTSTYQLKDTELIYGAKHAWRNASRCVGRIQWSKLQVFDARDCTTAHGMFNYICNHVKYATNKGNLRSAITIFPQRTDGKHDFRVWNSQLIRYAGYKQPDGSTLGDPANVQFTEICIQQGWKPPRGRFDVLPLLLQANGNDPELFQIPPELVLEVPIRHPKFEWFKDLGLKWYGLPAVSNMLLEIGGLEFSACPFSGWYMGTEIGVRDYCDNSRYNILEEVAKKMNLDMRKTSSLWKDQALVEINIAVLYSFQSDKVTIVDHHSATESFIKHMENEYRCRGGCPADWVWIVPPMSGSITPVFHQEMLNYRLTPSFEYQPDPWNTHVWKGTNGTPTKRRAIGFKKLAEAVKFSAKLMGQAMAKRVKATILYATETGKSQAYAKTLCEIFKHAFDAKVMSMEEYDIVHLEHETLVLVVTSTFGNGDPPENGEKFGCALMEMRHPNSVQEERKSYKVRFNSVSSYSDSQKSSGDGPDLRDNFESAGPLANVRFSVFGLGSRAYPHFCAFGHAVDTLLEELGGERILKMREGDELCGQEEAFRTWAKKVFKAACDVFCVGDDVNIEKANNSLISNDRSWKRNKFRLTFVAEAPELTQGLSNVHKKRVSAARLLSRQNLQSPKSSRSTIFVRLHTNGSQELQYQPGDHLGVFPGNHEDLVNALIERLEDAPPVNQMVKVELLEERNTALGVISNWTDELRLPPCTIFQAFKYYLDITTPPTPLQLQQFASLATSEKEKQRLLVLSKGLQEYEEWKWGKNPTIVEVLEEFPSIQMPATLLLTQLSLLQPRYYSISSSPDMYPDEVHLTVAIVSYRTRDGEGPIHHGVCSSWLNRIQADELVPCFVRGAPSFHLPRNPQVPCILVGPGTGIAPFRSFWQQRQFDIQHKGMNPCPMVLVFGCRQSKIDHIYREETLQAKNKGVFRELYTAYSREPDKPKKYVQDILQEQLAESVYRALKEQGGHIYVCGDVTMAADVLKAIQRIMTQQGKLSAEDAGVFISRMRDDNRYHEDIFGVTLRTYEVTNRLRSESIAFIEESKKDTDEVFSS

SMILES | Ki (Nitric oxide synthase 3) [µM] | Papp at 17 h, 200 µM [1] [×10⁻⁶ cm/s] | Ki [2] [µM] | Ki (Nitric oxide synthase 1 [3]) [µM] | Ki (Nitric oxide synthase 1 [4]) [µM]
Cc1cc(N)nc(C#CCN2CCN(C)CC2)c1 | 43.8 | 3.2 |  |  | 
Cc1cc(N)nc(C#CCCN(C)C)c1 | 70.5 | 4.7 | 29.8 | 0.242 | 0.327
CNCC#Cc1cc(C)cc(N)n1 | 1.92 | 4.7 |  |  | 
Cc1cc(N)nc(CCCN2CCC(F)(F)CC2)c1 | 18.6 | 17.3 | 6.48 | 0.046 | 0.048
Cc1cc(N)nc(CCCCN(C)C)c1 | 7.35 | 2.3 | 7.67 |  | 
Cc1cc(N)nc(C#CCN2CCC(F)(F)CC2)c1 | 18.9 | 21.1 | 27.4 | 1.59 | 1.43
Cc1cc(N)nc(CCCN(C)C)c1 | 3.66 | 2 |  |  | 
CNCCCc1cc(C)cc(N)n1 | 1.47 | 0.96 |  |  | 
Cc1cc(N)nc(C#CCN2CC(F)(F)C2)c1 | 5.13 | 19.6 | 11.1 | 0.465 | 0.488
Cc1cc(N)nc(CCCN2CCN(C)CC2)c1 | 12.5 | 2.2 |  | 0.056 | 
Cc1cc(N)nc(CCCN2CC(F)(F)C2)c1 | 6.27 | 17.5 | 4.36 | 0.095 | 0.149
